Assay results taken from ChEMBL document CHEMBL1144664, “Design, synthesis, and SAR of new pyrrole-oxindole progesterone receptor modulators leading to 5-(7-fluoro-3,3-dimethyl-2-oxo-2,3-dihydro-1H-indol-5-yl)-1-methyl-1H-pyrrole-2-carbonitrile (WAY-255348)” (J Med Chem, 2008).
Calls of active or inactive are those of the source. The rule behind the calls is not given here.

Tests used:
Rhesus monkey = test: Effect on endometrium weight of rhesus monkey; type: functional, Macaca mulatta
Method in brief: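 Adult female rhesus macaques (n=3) with regular cycles dosed 10 mg/(kg·day) po in 2% Tween 80/0.5% methylcellulose with cherry flavoring for 28 days from cycle day 2. Serum estradiol and progesterone measured every 3 days. Necropsy on day 28. Uterine weights are of half the uterus; KI-67 and mitotic indices counted per 1000 cells. Values given as mean ± SE.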

[1] = Half life in Sprague-Dawley rat at 5 mg/kg, po; type: ADME, organism-based; parameters: dose 5 mg/kg, route oral; details: in vivo
Method in brief: (§1)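 Female Sprague–Dawley rats dosed as 1-in-4 cassette or discrete studies. iv in DMSO/PEG200 20:80; po in aqueous 2% Tween 80/0.5% methyl cellulose. Parameters reported: C0, Cmax, t1/2, plasma clearance, Vss, AUC0-inf and %F.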

[2] = Half life in Sprague-Dawley rat at 0.5 mg/kg, iv; type: ADME, organism-based; parameters: dose 0.5 mg/kg, route intravenous; details: in vivo; method in brief: as §1
Androgen receptor = molecular target: T1, Androgen receptor (Homo sapiens, UniProt P10275)
T1 sequence (P10275 whole entry): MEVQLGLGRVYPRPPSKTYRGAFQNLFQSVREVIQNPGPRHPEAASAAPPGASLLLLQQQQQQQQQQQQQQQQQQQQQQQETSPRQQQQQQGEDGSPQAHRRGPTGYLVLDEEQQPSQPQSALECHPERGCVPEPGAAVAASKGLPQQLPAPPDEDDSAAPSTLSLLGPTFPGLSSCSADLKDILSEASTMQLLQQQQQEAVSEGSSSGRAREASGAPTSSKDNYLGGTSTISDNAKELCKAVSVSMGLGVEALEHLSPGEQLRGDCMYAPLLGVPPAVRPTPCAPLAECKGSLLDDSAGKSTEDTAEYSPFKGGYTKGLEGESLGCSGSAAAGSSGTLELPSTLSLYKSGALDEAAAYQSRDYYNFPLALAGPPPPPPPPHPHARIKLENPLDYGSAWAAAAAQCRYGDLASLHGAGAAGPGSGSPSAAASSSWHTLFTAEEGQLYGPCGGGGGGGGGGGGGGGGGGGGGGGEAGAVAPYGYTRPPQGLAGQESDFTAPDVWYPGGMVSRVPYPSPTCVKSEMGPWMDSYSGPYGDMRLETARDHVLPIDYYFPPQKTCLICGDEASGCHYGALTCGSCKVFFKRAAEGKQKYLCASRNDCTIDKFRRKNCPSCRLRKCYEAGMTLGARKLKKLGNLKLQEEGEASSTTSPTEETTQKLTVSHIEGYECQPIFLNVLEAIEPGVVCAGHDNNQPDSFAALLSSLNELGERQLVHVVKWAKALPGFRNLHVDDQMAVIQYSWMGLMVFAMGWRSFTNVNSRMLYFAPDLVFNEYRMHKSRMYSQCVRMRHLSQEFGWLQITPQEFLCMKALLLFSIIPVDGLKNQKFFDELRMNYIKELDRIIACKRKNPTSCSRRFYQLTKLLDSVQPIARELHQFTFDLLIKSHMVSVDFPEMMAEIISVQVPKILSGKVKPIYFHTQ

[3] = Plasma clearance in cynomolgus monkey at […], iv; type: ADME, organism-based, Macaca fascicularis; parameters: dose 0.25 mg/kg, route intravenous
[4] = molecular target: T2, Mineralocorticoid receptor (Homo sapiens) (UniProt P08235); test: Agonist activity at human MR ligand binding domain receptor expressed in african green monkey COS7 cells by Gal4 hybrid assay; type: cell-based; details: COS-7
T2 sequence (whole entry): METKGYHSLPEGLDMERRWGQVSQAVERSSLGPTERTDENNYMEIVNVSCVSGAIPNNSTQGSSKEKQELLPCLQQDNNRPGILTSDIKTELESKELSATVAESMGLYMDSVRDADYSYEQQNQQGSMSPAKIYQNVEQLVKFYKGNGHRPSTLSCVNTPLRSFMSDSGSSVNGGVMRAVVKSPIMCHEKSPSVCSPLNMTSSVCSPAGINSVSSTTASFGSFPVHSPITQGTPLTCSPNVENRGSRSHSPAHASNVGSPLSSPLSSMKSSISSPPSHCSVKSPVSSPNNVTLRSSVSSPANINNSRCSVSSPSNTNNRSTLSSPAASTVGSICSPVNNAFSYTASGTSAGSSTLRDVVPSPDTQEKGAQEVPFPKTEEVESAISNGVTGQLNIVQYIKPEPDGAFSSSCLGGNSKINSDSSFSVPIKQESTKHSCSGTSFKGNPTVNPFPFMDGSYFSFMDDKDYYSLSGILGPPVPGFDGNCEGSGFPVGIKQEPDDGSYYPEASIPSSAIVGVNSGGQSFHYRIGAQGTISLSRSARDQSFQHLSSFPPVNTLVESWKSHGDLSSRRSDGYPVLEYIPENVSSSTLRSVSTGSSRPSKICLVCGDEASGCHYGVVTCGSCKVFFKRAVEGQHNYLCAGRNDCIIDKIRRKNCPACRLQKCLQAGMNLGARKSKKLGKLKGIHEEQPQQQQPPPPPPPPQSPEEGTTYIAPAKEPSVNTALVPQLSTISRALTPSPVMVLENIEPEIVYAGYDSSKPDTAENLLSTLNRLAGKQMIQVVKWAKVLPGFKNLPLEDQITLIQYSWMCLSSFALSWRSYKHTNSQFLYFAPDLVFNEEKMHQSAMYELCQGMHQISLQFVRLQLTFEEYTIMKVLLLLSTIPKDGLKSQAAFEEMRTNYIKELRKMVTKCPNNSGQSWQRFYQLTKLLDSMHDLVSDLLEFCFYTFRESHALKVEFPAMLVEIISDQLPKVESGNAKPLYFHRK
Method in brief: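 Gal4-steroid receptor LBD fusion plasmid plus GAL4_UAS (5 copies, E1b TATA)-luciferase reporter, 50 ng/well each, transfected 16 h into COS-7 cells grown in phenol red-free DMEM with 10% charcoal/dextran-treated FBS. Compound treatment 20 h, then luciferase read-out. Antagonist mode uses 3 nM aldosterone (hMR) or 5 nM 17β-estradiol (hER). Values are the average of at least duplicate determinations.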

[5] = AUC (0 to infinity) in cynomolgus monkey at 5 mg/kg, po; type: ADME, organism-based, Macaca fascicularis; parameters: dose 5 mg/kg, route oral, time infinity; details: plasma
[6] = Cmax in Sprague-Dawley rat at 5 mg/kg, po; type: ADME, organism-based; parameters: dose 5 mg/kg, route oral; details: in vivo; method in brief: as §1
[7] = Plasma clearance in Sprague-Dawley rat at 1 mg/kg, iv; type: ADME, organism-based; parameters: dose 1 mg/kg, route intravenous; method in brief: as §1
[8] = Volume of distribution at steady state in cynomolgus monkey at […], iv; type: ADME, organism-based, Macaca fascicularis; parameters: dose 0.25 mg/kg, route intravenous; details: in vivo, read-out: Vdss

## Cn1c(C#N)ccc1-c1cc(F)c2c(c1)C(C)(C)C(=O)N2
Rhesus monkey
  Activity: 60 mg
[1]
  half-life: 9.3 h
[2]
  half-life: 9.5 h
Androgen receptor
  IC50: 196 nM
[3]
  clearance: 7 mL/min/kg
[4]
  Activity: inactive
[5]
  AUC(0-inf): 5740 ng·h/mL
[6]
  Cmax: 414 ng/mL
[7]
  clearance: 4 mL/min/kg
[8]
  Vd: 3.9 L/kg
